In ChEMBL document CHEMBL3352722, “Calcitonin gene-related peptide receptor antagonists: new therapeutic agents for migraine” (J Med Chem, 2014):
Blank lines part the entries; values can stand above or below the compound they belong to.

What was measured:
Homo sapiens [1] = species on record: Homo sapiens; assay: Antimigraine activity in migraine patient assessed as pain relief incidence at 5 mg after 2 hrs (reference value: 27.7%); format: functional
Homo sapiens [2] = species on record: Homo sapiens; assay: Antimigraine activity in migraine patient assessed as pain freedom incidence at 5 mg after 2 hrs (reference value: 9.6%); format: functional
Homo sapiens [3] = species on record: Homo sapiens; assay: Antimigraine activity in migraine patient assessed as induction pain relief at 5 mg after 2 hrs; format: functional
Homo sapiens [4] = assay: In vivo receptor occupancy at CGRP receptor in human brain at 1120 mg using […]-labeled compound; format: functional
Homo sapiens [5] = assay: In vivo receptor occupancy at CGRP receptor in human brain at 140 mg using […]-labeled compound; format: functional
[6] = Plasma clearance in healthy human; format: ADME
Homo sapiens [7] = species on record: Homo sapiens; assay: Antimigraine activity in migraine patient assessed as pain relief incidence at 2.5 mg after 2 hrs (reference value: 27%); format: functional
[8] = Cmax in healthy human at 2.5 mg; format: ADME, organism-based; design: dose 2.5 mg; settings: in vivo
[9] = Oral bioavailability in dog; format: ADME, organism-based, Canis lupus familiaris; settings: in vivo
Homo sapiens [10] = species on record: Homo sapiens; assay: Antimigraine activity in migraine patient assessed as pain freedom incidence at 2.5 mg after 2 hrs (reference value: 2%); format: functional
[11] = Oral bioavailability in rat; format: ADME, organism-based; settings: in vivo
Homo sapiens [12] = species on record: Homo sapiens; assay: Toxicity in healthy human; format: organism-based; settings: in vivo
Homo sapiens [13] = species on record: Homo sapiens; assay: Antimigraine activity in migraine patient assessed as pain relief incidence at 200 mg after 2 hrs (reference value: 18.6%); format: functional
Homo sapiens [14] = species on record: Homo sapiens; assay: Antimigraine activity in migraine patient assessed as pain relief incidence at 400 mg after 2 hrs (reference value: 18.6%); format: functional
Homo sapiens [15] = species on record: Homo sapiens; assay: Antimigraine activity in migraine patient assessed as response rate for pain freedom at 50 to 400 mg after 2 hrs; format: functional
Homo sapiens [16] = species on record: Homo sapiens; assay: Antimigraine activity in migraine patient assessed as response rate for pain freedom at 50 mg after 2 hrs; format: functional
Homo sapiens [17] = species on record: Homo sapiens; assay: Antimigraine activity in migraine patient assessed as response rate for pain freedom at 400 mg after 2 hrs; format: functional
[18] = target: Calcitonin gene-related peptide type 1 receptor (Homo sapiens, UniProt O60894+Q16602); assay: Antagonist activity against human CGRP receptor
Chain of Calcitonin gene-related peptide type 1 receptor (Homo sapiens, UniProt O60894+Q16602) (Q16602 whole entry, one chain of several): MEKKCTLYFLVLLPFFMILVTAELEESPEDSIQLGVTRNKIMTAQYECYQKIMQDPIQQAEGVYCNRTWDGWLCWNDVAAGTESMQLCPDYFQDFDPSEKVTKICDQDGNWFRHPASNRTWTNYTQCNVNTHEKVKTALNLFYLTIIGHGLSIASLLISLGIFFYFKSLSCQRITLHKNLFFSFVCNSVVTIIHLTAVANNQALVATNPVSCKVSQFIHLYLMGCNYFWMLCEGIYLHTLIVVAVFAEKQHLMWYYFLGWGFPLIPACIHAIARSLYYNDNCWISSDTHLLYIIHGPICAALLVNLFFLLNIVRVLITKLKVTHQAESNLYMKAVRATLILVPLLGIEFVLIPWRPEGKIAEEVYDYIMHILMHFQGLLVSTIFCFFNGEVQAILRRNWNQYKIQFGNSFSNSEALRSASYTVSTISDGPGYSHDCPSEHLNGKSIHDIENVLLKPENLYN

Homo sapiens [19] = species on record: Homo sapiens; assay: Antimigraine activity in migraine patient assessed as response rate for pain freedom at 200 mg after 2 hrs; format: functional
Homo sapiens [20] = species on record: Homo sapiens; assay: Antimigraine activity in migraine patient assessed as pain freedom incidence at 400 mg after 2 hrs (reference value: 8.6%); format: functional
Homo sapiens [21] = species on record: Homo sapiens; assay: Antimigraine activity in migraine patient assessed as pain freedom incidence at 200 mg after 2 hrs (reference value: 8.6%); format: functional
Homo sapiens [22] = species on record: Homo sapiens; assay: Inhibition of capsaicin-induced dermal vasodilation in human by laser Doppler imaging method; format: functional
Homo sapiens [23] = species on record: Homo sapiens; assay: Antimigraine activity in migraine patient assessed as pain relief incidence at 10 mg after 2 hrs (reference value: 36.1%); format: functional
Homo sapiens [24] = species on record: Homo sapiens; assay: Selectivity for human CGRP receptor over AM2 receptor (unknown origin)
Summary of the method: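 Radioligand binding on membranes from HEK293 cells stably expressing human CLR/RAMP1 (CGRP receptor; [125I]hCGRP displaced) or human CLR/RAMP3 (AM2 receptor; [125I]hAM displaced). Ki values come from inhibition of radioligand binding. Selectivity is the ratio of AM2 Ki to CGRP Ki.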

[25] = Binding affinity to rhesus monkey CGRP receptor; design: species or system Macaca mulatta
Homo sapiens [26] = species on record: Homo sapiens; assay: Selectivity for human CGRP receptor over AMY1 receptor (unknown origin)
Homo sapiens [27] = species on record: Homo sapiens; assay: Antimigraine activity in migraine patient assessed as pain relief incidence at 200 mg after 2 hrs (reference value: 36.1%); format: functional
Homo sapiens [28] = species on record: Homo sapiens; assay: Selectivity for human CGRP receptor over AM1 receptor (unknown origin)
Homo sapiens [29] = species on record: Homo sapiens; assay: Antimigraine activity in migraine patient assessed as pain freedom incidence at 200 mg after 2 hrs (reference value: 9.8%); format: functional
[30] = target: Calcitonin gene-related peptide type 1 receptor (Homo sapiens, UniProt Q16602)
Chain of Calcitonin gene-related peptide type 1 receptor (Homo sapiens, UniProt Q16602) (Q16602 whole entry): as the sequence (Q16602 whole entry, one chain of several) above

Homo sapiens [31] = species on record: Homo sapiens; assay: Antimigraine activity in migraine patient assessed as pain freedom incidence at 10 mg after 2 hrs (reference value: 9.8%); format: functional

Structure (SMILES): CN(C)CCc1c[nH]c2ccc(C[C@H]3COC(=O)N3)cc12 [ZOLMITRIPTAN]
Activity (Homo sapiens [1]): 56.4%
Activity (Homo sapiens [2]): 31.3%
Activity (Homo sapiens [3]): 56.4%

Structure (SMILES): C[C@@]1(c2cc(F)cc(F)c2)CN([11CH3])C2(CCCC2)C(=O)N1CC(=O)Nc1ccc2c(c1)C[C@@]1(C2)C(=O)Nc2ncccc21
Occ (Homo sapiens [4]): 43%
Occ (Homo sapiens [5]): <=10%

clearance [6]: 200 mL/min
Cmax [8]: 240 nM
bioavailability [9]: < 1%
bioavailability [11]: < 1%
Structure (SMILES): NCCCC[C@H](NC(=O)[C@@H](Cc1cc(Br)c(O)c(Br)c1)NC(=O)N1CCC(N2Cc3ccccc3NC2=O)CC1)C(=O)N1CCN(c2ccncc2)CC1 [OLCEGEPANT]
Activity (Homo sapiens [7]): 66%
Activity (Homo sapiens [10]): 44%
NOAEL (Homo sapiens [12]): 2.5 mg

Ki [18]: 0.3 nM
Structure (SMILES): Cc1cc(C[C@@H](OC(=O)N2CCC(N3CCc4ccccc4NC3=O)CC2)C(=O)N2CCC(N3CCOCC3)CC2)cc(C)c1O [BI-44370]
Activity (Homo sapiens [13]): 50.8%
Activity (Homo sapiens [14]): 56.2%
Activity (Homo sapiens [15]): 34.8%
Activity (Homo sapiens [16]): 7.8%
Activity (Homo sapiens [17]): 27.4%
Activity (Homo sapiens [19]): 21.5%
Activity (Homo sapiens [20]): 27.4%
Activity (Homo sapiens [21]): 21.5%

IC50 [18]: 17000 nM
Structure (SMILES): NCCCC[C@H](NC(=O)[C@@H](Cc1cc(Br)c(O)c(Br)c1)NC(=O)CCCc1ccccc1)C(=O)NCCc1ccccc1

EC90 (Homo sapiens [22]): 14 nM
Selectivity ratio (Homo sapiens [24]): 6500
Ki [25]: 0.024 nM
Selectivity ratio (Homo sapiens [26]): 30
Selectivity ratio (Homo sapiens [28]): > 600000
T1/2 [30]: 59 min
Structure (SMILES): O=C(CN1C(=O)C2(CCCC2)NC[C@H]1c1cc(F)cc(F)c1)Nc1ccc2c(c1)C[C@@]1(C2)C(=O)Nc2ncccc21 [MK3207]
Activity (Homo sapiens [23]): 57.1%
Activity (Homo sapiens [27]): 69%
Activity (Homo sapiens [29]): 36.2%
Activity (Homo sapiens [31]): 25.4%
